Assay results as given in ChEMBL document CHEMBL4414574, “Structure-Based Discovery and Development of a Series of Potent and Selective Bromodomain and Extra-Terminal Protein Inhibitors” (J Med Chem, 2019).
Activity calls are given as the source filed them. The rule behind the calls is not given here.

Tests used:
Cytochrome P450 1A2 = target: T1, Cytochrome P450 1A2 (Homo sapiens, UniProt P05177); test: Time-dependent inhibition of CYP1A2 in human liver microsomes at 10 uM using phenacetin as substrate preincubated up to 30 mins followed by NADPH generating system addition and measured after 10 mins; format: ADME
T1 sequence (P05177 whole entry): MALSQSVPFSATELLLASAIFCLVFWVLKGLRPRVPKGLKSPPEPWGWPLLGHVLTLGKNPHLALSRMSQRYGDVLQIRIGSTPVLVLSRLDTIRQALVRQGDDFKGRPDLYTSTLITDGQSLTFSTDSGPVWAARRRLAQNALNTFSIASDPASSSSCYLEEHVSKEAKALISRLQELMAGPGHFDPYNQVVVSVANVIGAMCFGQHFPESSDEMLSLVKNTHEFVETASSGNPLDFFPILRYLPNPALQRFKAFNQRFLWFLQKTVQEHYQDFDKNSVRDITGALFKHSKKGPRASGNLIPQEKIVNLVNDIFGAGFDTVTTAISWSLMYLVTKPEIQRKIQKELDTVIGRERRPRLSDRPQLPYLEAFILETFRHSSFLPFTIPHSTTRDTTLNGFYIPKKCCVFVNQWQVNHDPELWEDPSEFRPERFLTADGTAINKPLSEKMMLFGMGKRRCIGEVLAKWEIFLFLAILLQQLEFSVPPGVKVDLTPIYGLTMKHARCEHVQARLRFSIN
Procedure, shortened: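 Human liver microsomes 0.2 mg/mL, 100 mM phosphate pH 7.4, 10 μM test compound, preincubated 0, 5, 10 and 30 min at 37 °C; then NADPH plus probe cocktail (5 μM midazolam, 50 μM testosterone, 5 μM dextromethorphan, 10 μM diclofenac, 50 μM phenacetin, 50 μM S-(+)-mephenytoin) added; 10 min reaction; kobs in units of 10^-4/min.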

MM1.S = test: Antiproliferative activity against human MM1S cells after 72 hrs by CCK8 or SRB assay; format: functional, cell-based
Procedure, shortened: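 IC50 against MM.1S cell proliferation was taken as the mean of three independent experiments, each run in triplicate, reported with SEM.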

[1] = Cmax in ICR mouse at 10 mg/kg, po administered via gavage measured after 0.25 to 24 hrs by UPLC/MS analysis; format: ADME, organism-based; design: dose 10 mg/kg, route oral; details: in vivo
Procedure, shortened: (§1)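 Male ICR mice dosed orally in 1% DMSO/0.5% HPMC vehicle; plasma or brain drug levels used to derive Tmax, Cmax, AUC0-t, AUC0-inf and T1/2.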

[2] = Half life in ICR mouse at 10 mg/kg, po administered via gavage measured after 0.25 to 24 hrs by UPLC/MS analysis; format: ADME, organism-based; details: in vivo; procedure, shortened: as §1
[3] = target: Bromodomain-containing protein 3 (Homo sapiens) (UniProt Q15059); test: Binding affinity to human partial length BRD3 bromodomain 1 (P24 to E144 residues) expressed in Escherichia coli BL21 cells assessed as residual binding level at 1 uM measured after 1 hr by quantitative PCR based BROMOscan assay relative to control
Bromodomain-containing protein 3 (Homo sapiens), sequence (Q15059 2-726 limits assumed): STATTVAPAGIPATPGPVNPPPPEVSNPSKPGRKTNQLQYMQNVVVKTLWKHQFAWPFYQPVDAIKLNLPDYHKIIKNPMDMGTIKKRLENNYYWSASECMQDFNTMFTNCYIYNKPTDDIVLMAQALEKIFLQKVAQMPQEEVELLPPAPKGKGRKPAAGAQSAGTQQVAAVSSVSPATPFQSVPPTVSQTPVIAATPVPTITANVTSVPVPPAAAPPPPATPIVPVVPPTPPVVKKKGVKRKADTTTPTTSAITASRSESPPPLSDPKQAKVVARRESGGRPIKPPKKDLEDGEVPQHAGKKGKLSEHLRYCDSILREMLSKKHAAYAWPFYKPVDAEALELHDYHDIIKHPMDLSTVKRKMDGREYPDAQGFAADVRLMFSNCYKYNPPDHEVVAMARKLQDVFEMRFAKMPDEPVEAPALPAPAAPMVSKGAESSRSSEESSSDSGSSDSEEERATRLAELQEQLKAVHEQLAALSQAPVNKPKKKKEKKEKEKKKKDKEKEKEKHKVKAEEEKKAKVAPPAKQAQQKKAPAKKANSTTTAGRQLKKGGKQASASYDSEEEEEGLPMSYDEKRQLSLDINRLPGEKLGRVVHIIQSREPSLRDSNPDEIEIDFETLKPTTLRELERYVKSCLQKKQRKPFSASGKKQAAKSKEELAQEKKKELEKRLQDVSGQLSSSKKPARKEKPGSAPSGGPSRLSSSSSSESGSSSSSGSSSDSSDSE
Procedure, shortened: (§2)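 A BROMOScan competition-binding panel of 32 bromodomains was run at a single 1 μM compound concentration. Results are primary-screen 'Percent Control', where lower values indicate stronger binding.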

[4] = target: Histone acetyltransferase KAT2A (Homo sapiens) (UniProt Q92830); test: Binding affinity to human partial length GCN5L2 (E726 to K837 residues) expressed in Escherichia coli BL21 cells assessed as residual binding level at 1 uM measured after 1 hr by quantitative PCR based BROMOscan assay relative to control; procedure, shortened: as §2
Histone acetyltransferase KAT2A (Homo sapiens), sequence (Q92830 2-837 limits assumed): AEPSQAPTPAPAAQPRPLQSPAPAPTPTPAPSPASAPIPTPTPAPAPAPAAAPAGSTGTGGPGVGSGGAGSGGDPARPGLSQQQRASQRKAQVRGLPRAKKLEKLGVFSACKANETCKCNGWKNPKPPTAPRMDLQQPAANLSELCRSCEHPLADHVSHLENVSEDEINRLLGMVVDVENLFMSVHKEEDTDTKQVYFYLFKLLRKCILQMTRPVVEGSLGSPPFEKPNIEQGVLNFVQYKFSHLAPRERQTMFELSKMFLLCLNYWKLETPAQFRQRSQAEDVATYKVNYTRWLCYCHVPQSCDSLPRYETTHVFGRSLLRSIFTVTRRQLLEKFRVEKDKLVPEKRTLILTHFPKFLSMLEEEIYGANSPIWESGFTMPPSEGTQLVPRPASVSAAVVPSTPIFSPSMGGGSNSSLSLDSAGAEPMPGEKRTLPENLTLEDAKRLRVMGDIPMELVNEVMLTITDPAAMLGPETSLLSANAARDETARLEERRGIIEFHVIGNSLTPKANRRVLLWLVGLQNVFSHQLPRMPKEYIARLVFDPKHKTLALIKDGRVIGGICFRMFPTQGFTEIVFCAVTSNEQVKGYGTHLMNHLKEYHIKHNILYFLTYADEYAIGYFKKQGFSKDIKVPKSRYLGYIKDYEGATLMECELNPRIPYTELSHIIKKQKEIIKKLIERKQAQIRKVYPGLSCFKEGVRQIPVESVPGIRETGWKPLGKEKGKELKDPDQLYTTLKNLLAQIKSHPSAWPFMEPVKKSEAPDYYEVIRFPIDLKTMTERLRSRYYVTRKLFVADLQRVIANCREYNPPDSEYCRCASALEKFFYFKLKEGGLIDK

[5] = target: Bromodomain adjacent to zinc finger domain protein 2A (Homo sapiens) (UniProt Q9UIF9); test: Binding affinity to human partial length BAZ2A (M1792 to L1905 residues) expressed in Escherichia coli BL21 cells assessed as residual binding level at 1 uM measured after 1 hr by quantitative PCR based BROMOscan assay relative to control; procedure, shortened: as §2
Bromodomain adjacent to zinc finger domain protein 2A (Homo sapiens), sequence (Q9UIF9 whole entry, the tested form may be a part): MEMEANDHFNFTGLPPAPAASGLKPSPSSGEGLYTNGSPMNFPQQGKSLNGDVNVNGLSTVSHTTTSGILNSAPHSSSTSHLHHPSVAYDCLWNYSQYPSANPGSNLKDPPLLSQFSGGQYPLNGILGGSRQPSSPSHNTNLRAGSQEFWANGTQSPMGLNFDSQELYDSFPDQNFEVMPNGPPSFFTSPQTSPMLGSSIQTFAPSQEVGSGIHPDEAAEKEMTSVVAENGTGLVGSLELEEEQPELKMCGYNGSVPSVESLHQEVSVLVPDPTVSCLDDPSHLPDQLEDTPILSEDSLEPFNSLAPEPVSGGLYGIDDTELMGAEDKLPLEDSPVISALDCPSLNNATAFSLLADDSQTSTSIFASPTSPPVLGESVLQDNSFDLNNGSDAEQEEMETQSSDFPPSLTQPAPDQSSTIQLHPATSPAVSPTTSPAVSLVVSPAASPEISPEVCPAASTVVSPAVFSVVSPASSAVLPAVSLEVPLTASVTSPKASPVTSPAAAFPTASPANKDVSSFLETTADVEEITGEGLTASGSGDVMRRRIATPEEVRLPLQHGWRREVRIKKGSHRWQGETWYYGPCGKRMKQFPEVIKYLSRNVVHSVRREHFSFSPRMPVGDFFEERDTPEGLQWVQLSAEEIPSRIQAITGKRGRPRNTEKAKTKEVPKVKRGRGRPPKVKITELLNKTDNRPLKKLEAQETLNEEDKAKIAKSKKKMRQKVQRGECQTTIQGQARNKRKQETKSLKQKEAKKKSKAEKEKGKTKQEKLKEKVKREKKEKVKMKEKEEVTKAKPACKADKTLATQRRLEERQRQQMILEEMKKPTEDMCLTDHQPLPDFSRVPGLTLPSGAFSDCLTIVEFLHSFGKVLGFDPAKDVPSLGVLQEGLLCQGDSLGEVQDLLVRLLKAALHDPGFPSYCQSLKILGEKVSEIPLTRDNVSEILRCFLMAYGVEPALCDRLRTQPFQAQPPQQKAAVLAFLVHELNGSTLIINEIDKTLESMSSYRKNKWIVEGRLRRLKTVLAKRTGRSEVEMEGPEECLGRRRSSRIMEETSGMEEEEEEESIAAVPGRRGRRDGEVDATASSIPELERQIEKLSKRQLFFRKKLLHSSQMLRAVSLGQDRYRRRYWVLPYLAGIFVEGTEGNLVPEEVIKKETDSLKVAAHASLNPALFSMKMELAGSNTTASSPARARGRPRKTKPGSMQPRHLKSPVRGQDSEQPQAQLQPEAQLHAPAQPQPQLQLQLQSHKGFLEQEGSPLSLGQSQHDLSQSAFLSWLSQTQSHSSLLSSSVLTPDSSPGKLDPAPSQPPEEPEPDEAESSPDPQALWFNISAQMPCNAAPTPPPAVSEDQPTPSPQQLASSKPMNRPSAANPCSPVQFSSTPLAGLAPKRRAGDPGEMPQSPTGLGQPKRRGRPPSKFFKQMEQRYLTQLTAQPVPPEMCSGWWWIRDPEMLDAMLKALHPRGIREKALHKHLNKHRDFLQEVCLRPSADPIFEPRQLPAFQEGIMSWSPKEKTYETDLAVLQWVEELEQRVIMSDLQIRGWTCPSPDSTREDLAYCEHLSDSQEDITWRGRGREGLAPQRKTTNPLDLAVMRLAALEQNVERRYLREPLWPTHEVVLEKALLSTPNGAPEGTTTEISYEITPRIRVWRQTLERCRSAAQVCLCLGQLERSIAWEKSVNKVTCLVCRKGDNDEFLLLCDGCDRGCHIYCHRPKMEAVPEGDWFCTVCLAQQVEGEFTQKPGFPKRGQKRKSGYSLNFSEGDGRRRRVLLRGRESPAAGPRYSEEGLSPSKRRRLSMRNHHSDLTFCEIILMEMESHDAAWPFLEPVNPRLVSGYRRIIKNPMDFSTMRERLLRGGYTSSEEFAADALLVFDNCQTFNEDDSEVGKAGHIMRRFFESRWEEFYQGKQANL

[6] = target: T2, Bromodomain-containing protein 4 (Homo sapiens, UniProt O60885); test: Binding affinity to His6-tagged human BRD4 bromodomain 1 expressed in Escherichia coli BL21(DE3) )-codon plus-RIL cells by isothermal titration calorimetric method
Procedure, shortened: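 BRD4 BD1 was His6-tagged and expressed in E. coli BL21(DE3)-codon plus-RIL with IPTG induction overnight at 16 °C. It was purified on Ni-NTA with imidazole step elution and concentrated in HEPES pH 7.5/NaCl/DTT gel filtration buffer. Kd was measured by isothermal titration calorimetry.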

KG-1 = test: Antiproliferative activity against human KG1 cells after 72 hrs by CCK8 or SRB assay; format: functional, cell-based
MV4-11 [7] = test: Induction of apoptosis in human MV4-11 cells after 24 hrs by Annexin V staining based assay; format: functional, cell-based
MV4-11 [8] = test: Induction of apoptosis in human MV4-11 cells assessed as induction of PARP cleavage at 10 to 1000 nM after 24 hrs by Western blot analysis; format: functional, cell-based
Procedure, shortened: (§3)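 MV4-11 cells exposed to compound at the indicated doses for 24 h; lysates probed by Western blotting for the target protein, with GAPDH as loading control.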

MV4-11 [9] = test: Induction of apoptosis in human MV4-11 cells assessed as increase in cleaved caspase-3 level after 24 hrs by Western blot analysis; format: functional, cell-based; procedure, shortened: as §3
[10] = target: T2, Bromodomain-containing protein 4; test: Inhibition of BRD4 in human MV4-11 cells assessed as reduction in BCL2 phosphorylation at Thr56 residues after 24 hrs by Western blot analysis; format: cell-based
Procedure, shortened: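 MV4-11 cells exposed to graded doses for 24 h; lysates immunoblotted for phospho-BCL2, with GAPDH as loading control.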

MV4-11 [11] = test: Induction of apoptosis in human MV4-11 cells assessed as reduction in XIAP level after 24 hrs by Western blot analysis; format: functional, cell-based
MV4-11 [12] = test: Induction of apoptosis in human MV4-11 cells assessed as reduction in BCL-2 mRNA expression after 24 hrs by real time qPCR analysis; format: functional, cell-based
[13] = Tmax in dog plasma at 3 mg/kg, po; format: ADME, organism-based, Canis lupus familiaris
Procedure, shortened: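 Oral dosing in 1% DMSO/0.5% HPMC vehicle (dog 3 mg/kg; rat 10 mg/kg); plasma drug levels measured.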

[14] = Cmax in rat brain at 50 mg/kg, po; format: ADME, organism-based; design: dose 50 mg/kg, route oral
[15] = AUC (0 to t) in ICR mouse brain at 50 mg/kg, po administered via gavage measured after 0.25 to 24 hrs by UPLC/MS analysis; format: ADME, organism-based; design: time lower 0.25 hr, dose 50 mg/kg, time upper 24 hr, route oral
Procedure, shortened: (§4)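 Male ICR mice were dosed orally in 1% DMSO/0.5% HPMC vehicle. Plasma (and brain, where stated) concentrations gave Tmax, Cmax, T1/2, AUC0-t and AUC0-inf.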

[16] = AUC (0 to infinity) in ICR mouse brain at 50 mg/kg, po administered via gavage measured after 0.25 to 24 hrs by UPLC/MS analysis; format: ADME, organism-based; design: dose 50 mg/kg, route oral, time infinity; procedure, shortened: as §4
[17] = Half life in rat plasma at 10 mg/kg, po; format: ADME, organism-based
[18] = Half life in dog plasma at 3 mg/kg, po; format: ADME, organism-based, Canis lupus familiaris
[19] = Bioavailability in rat at 3 mg/kg, iv; format: ADME, organism-based; details: in vivo
MV4-11 [20] = test: Antitumor activity against human MV4-11 cells xenografted in Balb/c nude mouse assessed as tumor growth inhibition at 25 mg/kg, po administered once daily and measured twice a week by caliper method relative to control; format: functional; details: MV4-11, po, read-out: TGI

With `Cc1ccc(-n2nc(C(=O)N3C[C@@H](C)N[C@@H](C)C3)nc2-c2ccc3c(c2)N(C2CCCC2)[C@H](C)C(=O)N3C)cc1` the TDI (Cytochrome P450 1A2) was “Not Active”, the IC50 (MM1.S) was 2.3 nM and the Cmax [1] was 1900 ng/mL. It also gave a half-life [2] of 2.1 h, an Activity [3] of less than 5% and an Activity [4] of 70 to 100%. The Activity [5] was 70 to 100%, the Kd [6] was 15.2 nM and the Activity (KG-1) was “Active”. For the same compound, the Activity (MV4-11 [7]) was “Dose-dependent effect”, the Activity (MV4-11 [8]) was “Active” and the Activity (MV4-11 [9]) was “Dose-dependent effect”. The inhibition [10] was “Dose-dependent effect”, the Activity (MV4-11 [11]) was “Dose-dependent effect” and the Activity (MV4-11 [12]) was “Active”. The Tmax [13] was 0.5 h, the Cmax [14] was 87.6 ng/mL and the AUC(0-t) [15] was 2320 ng·h/mL. It also gave an AUC(0-inf) [16] of 2340 ng·h/mL, a half-life [17] of 5 h and a half-life [18] of 6.6 h. The bioavailability [19] was 18.2% and the inhibition in vivo at 25 mg/kg (MV4-11 [20]) was 89.7%.
